# Reference: ChEMBL document CHEMBL4130516, “Immunomodulatory Polyketides from a Phoma-like Fungus Isolated from a Soft Coral” (J Nat Prod, 2017)
# Calls of active or inactive are those of the source. The calls are words filed in the database; no cut-off is given here.
# What was measured:
# A549 = experiment: Cytotoxicity in human A549 cells assessed as reduction in cell viability at 30 uM incubated for CellTiter-Blue cell viability assay; type: functional, cell-based
# Method in brief: (§1)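 Cells were treated with compounds at 30 μM for 48 h at 37 °C in 5% CO2. Media were DMEM + 10% FBS for A549, HCT116 and MCF-7, and MEM for DAOY. Adriamycin was the positive control. Relative viability was read by CellTiter-Blue at 530/590 nm.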
# HCT-116 = experiment: Cytotoxicity in human HCT116 cells assessed as reduction in cell viability at 30 uM incubated for CellTiter-Blue cell viability assay; type: functional, cell-based; method in brief: as §1
# MCF7 = experiment: Cytotoxicity in human MCF7 cells assessed as reduction in cell viability at 30 uM incubated for CellTiter-Blue cell viability assay; type: functional, cell-based; method in brief: as §1
# Daoy = experiment: Cytotoxicity in human DaOY cells assessed as reduction in cell viability at 30 uM incubated for CellTiter-Blue cell viability assay; type: functional, cell-based; method in brief: as §1
# Splenocyte [1] = experiment: Induction of apoptosis in Con A-stimulated C57BL/6 mouse splenocytes at 3 uM by flow cytometry; type: cell-based
# Method in brief: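 C57BL/6 mouse splenocytes (2 × 10^6 cells/mL) were incubated with compounds at 3 μM for 24 h, with Con A (5 μg/mL) as positive control. Cells were washed with PBS and immediately analysed for apoptosis by flow cytometry.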
# Splenocyte [2] = experiment: Immunomodulatory activity in Con A-stimulated C57BL/6 mouse splenocytes assessed as increase in CD3+T cell proliferation at 3 uM by PE-CD3 staining based flow cytometry; type: functional
# Method in brief: (§2)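 C57BL/6 mouse splenocytes, Con A-stimulated (Con A 5 μg/mL as control), were incubated with compounds at 3 μM for 24 h. Cells were stained with PE-CD3, FITC-CD4 and PerCP/Cy5.5-CD8. Flow cytometry gave the percentage of CD3+, CD4+ and CD8+ T cells and the CD4+/CD8+ ratio. Values are means ± SD, n = 3.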
# Splenocyte [3] = experiment: Immunomodulatory activity in C57BL/6 mouse splenocytes assessed as increase in CD3+T cell proliferation at 3 uM by PE-CD3 staining based flow cytometry; type: functional
# Splenocyte [4] = experiment: Immunomodulatory activity in Con A-stimulated C57BL/6 mouse splenocytes assessed as increase in ratio of CD4+/[…] cells at 3 uM by PE-CD3 staining based flow cytometry; type: functional, cell-based; method in brief: as §2
SMILES,Activity (A549),Activity (HCT-116),Activity (MCF7),Activity (Daoy),Activity (Splenocyte [1]),Activity (Splenocyte [2]),Activity (Splenocyte [3]),Activity (Splenocyte [4])
C[C@@]1(O)CC[C@H]2[C@@H](C=C[C@]3(C)OCC[C@H](O)[C@]23C)C1,inactive,inactive,inactive,inactive,Non-Toxic,inactive,inactive,
C[C@H]1CC[C@H]2[C@H](C1)[C@@H](O)[C@@H]1O/C(=C\C=O)[C@@]2(C)[C@]1(C)O,inactive,inactive,inactive,inactive,Non-Toxic,,,
CC(=O)OCCC(=O)[C@]1(C)[C@H]2CC[C@H](C)C[C@@H]2[C@H](Cl)[C@@H](O)[C@@]1(C)O,inactive,inactive,inactive,inactive,Non-Toxic,,,
C[C@H]1CC[C@H]2[C@@H](C=C[C@@](C)(O)[C@]2(C)C(=O)O)C1,inactive,inactive,inactive,inactive,Non-Toxic,Active,Active,
C[C@H]1CC[C@H]2[C@@H](C=C[C@@](C)(O)[C@]2(C)C(=O)CCO)C1,inactive,inactive,inactive,inactive,Non-Toxic,Active,Active,
CC(=O)OCCC(=O)[C@]1(C)[C@H]2CC[C@@](C)(O)C[C@@H]2C=C[C@@]1(C)O,inactive,inactive,inactive,inactive,Non-Toxic,,,
CC(=O)[C@]1(C)[C@H]2CC[C@@](C)(O)C[C@@H]2C=C[C@@]1(C)O,inactive,inactive,inactive,inactive,Non-Toxic,inactive,inactive,
C[C@@]1(O)CC[C@H]2[C@@H](C=C[C@@]3(C)OC(=O)CC[C@]23C)C1,inactive,inactive,inactive,inactive,Non-Toxic,inactive,inactive,
C[C@H]1CC[C@H]2C(=C[C@@H](O)[C@@](C)(O)[C@]2(C)C(=O)CCO)C1,inactive,inactive,inactive,inactive,Non-Toxic,inactive,inactive,
CC(=O)[C@@]1(C)C(C)=C[C@H](O)[C@H]2C[C@](C)(O)CC[C@@H]21,inactive,inactive,inactive,inactive,Non-Toxic,,,Active
C[C@H]1CC[C@H]2[C@H](C1)[C@H](Cl)[C@@H](O)[C@@](C)(O)[C@]2(C)C(=O)CCO,inactive,inactive,inactive,inactive,Non-Toxic,inactive,inactive,Active
C[C@@]1(O)CC[C@H]2[C@@H](C=C[C@@]3(C)OC(=O)C[C@H](O)[C@]23C)C1,inactive,inactive,inactive,inactive,Non-Toxic,inactive,inactive,Active
C[C@@]1(O)CC[C@H]2[C@H](C1)[C@@H]1O[C@@H]1[C@@]1(C)OC(=O)CC[C@]21C,inactive,inactive,inactive,inactive,Non-Toxic,,,
CC(=O)[C@]1(C)[C@H]2CC[C@H](C)C[C@@H]2[C@H](Cl)[C@@H](O)[C@@]1(C)O,inactive,inactive,inactive,inactive,Non-Toxic,,,
CC(=O)OCCC(=O)[C@]1(C)[C@H]2CC[C@H](C)C[C@@H]2C=C[C@@]1(C)O,inactive,inactive,inactive,inactive,Non-Toxic,inactive,inactive,Active
C[C@@]1(O)CC[C@H]2[C@](O)(C1)[C@@H]1O[C@@H]1[C@@]1(C)OC(=O)CC[C@]21C,inactive,inactive,inactive,inactive,Non-Toxic,Active,Active,
